PAFAH2 inh = PAFAH2 (human) inhibition; Q99487; recombinant PAFAH2, FP-rhodamine activity probe, fluorescence polarization; inhibition, % at 3.39 µM; actives 0.99% (n = 340,000); AID 492956;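 active = inhibition above the mean over all tested compounds plus 3 SD, cut at about 30% in these data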;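 also: inhibitors block probe labeling of enzyme so polarization drops; 0% = enzyme with DMSO and 100% = wells lacking PAFAH2 protein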
pPAFAH inh = inhibitors of human plasma PAF acetylhydrolase (pPAFAH); recombinant pPAFAH, FP-rhodamine probe fluorescence polarization; inhibition, % at 3.39 µM; actives 1.5% (n = 330,000); AID 463082;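 active = inhibition above the mean inhibition across the screen plus 3 SD, cut at about 25% in these data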;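 also: inhibitors block binding of the rhodamine activity-based probe so polarization drops; 0% = enzyme with DMSO and 100% = wells lacking pPAFAH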
Target sequence (Q13093 whole entry, looked up): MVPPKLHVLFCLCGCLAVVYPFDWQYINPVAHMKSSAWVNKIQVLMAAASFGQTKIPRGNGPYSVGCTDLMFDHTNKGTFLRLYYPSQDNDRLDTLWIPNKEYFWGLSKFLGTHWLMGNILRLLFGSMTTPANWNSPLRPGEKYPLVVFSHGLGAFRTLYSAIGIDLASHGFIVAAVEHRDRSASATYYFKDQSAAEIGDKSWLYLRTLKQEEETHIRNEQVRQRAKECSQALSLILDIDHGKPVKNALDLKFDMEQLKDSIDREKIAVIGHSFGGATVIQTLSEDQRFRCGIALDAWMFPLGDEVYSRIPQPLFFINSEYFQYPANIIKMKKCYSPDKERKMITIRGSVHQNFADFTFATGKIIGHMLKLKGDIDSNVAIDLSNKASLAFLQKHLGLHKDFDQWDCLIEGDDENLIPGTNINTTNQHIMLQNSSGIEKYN
HTRA1 inhibitor = blocks human HTRA1 serine peptidase. Q92743. recombinant HTRA1, FP-rhodamine activity-based probe, fluorescence polarization. actives 0.5% (n = 340,000). inhibition, % at 5.96 µM; in the data active = inhibition above about 36%;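 also: 0% = enzyme with DMSO and 100% = wells lacking enzyme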
PAFAH1B3 FP inh = blocks human PAF acetylhydrolase 1B catalytic subunit 3 | actives 0.28% (n = 340,000) | recombinant PAFAH1B3, FP-rhodamine probe, fluorescence polarization | AID 492972 | inhibition, % at 3.39 µM;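 active = inhibition above the screen-wide average of all tested compounds plus 3 SD, cut at about 25% in these data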;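 also: 0% = enzyme with DMSO only and 100% = wells lacking PAFAH1B3 protein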
Target sequence (Q15102 whole entry, looked up): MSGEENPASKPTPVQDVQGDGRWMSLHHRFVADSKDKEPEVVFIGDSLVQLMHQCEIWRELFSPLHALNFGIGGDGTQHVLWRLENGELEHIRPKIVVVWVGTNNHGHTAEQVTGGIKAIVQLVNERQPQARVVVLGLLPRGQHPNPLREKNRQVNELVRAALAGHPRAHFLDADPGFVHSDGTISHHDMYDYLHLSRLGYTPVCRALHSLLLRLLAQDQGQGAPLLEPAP
ABHD4 inh = inhibitors of mouse ABHD4; inhibition, % at 8.92 µM; actives 0.54% (n = 370,000); purified mABHD4, FP-Rh probe fluorescence polarization;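 active = inhibition exceeding the mean over every tested compound plus 3 SD, cut at about 30% in these data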;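 also: 0% = plate median of compound wells and 100% = S159A mutant with DMSO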
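System: mouse ABHD4 enzyme, wild type / Medium: HEPES pH 7.0, NaCl, Pluronic buffer / Reagent: FP-Rh activity-based fluorescent probe / Control set: S159A mutant high control, sample median low control / Detection: fluorescence polarization with parallel and perpendicular emission, 525/598 nm / Schedule: 45 min + 60 min at 25 °C / Compound dosing: 8.92 µM, single dose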
PAFAH1B2 inh = blocks human PAF acetylhydrolase 1b catalytic subunit 2; P68402; recombinant PAFAH1B2, FP-rhodamine activity probe, fluorescence polarization; inhibition, % at 3.39 µM; actives 1.2% (n = 340,000);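 active = inhibition above the mean of all tested compounds plus 3 SD, cut at about 24% in these data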;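 also: 0% = enzyme with DMSO and 100% = wells lacking PAFAH1B2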
The depositor's hits bear a star; / = no result given. Sampled rows, rich in hits. Any-hit rate of the full collection: about 2.8%.

SMILES	PAFAH2 inh	pPAFAH inh	HTRA1 inhibitor	PAFAH1B3 FP inh	ABHD4 inh	PAFAH1B2 inh
COC(=O)[C@]12C[C@H](CC(=O)NCc3ccc(OC)c(OC)c3)C(=O)N(Cc3ccco3)C1=C[C@H](C1CCCC1)O[C@@H]2C	/	/	/	/	8.9	/
CCCC[C@H]1C2CC(OC(=O)Nc3ccccc3OC)C(C2)[C@H]2CCCCN21 (stereo partly drawn)	/	/	/	/	-5.0	/
O=c1ccc(NS(=O)(=O)c2ccc(Cl)cc2)cn1Cc1ccc(Cl)c(Cl)c1	13.1	12.9	-6.3	3.9	-12.1	27.7*
N#C/C(=N\Nc1ccc(Cl)cc1)C(=O)c1ccccc1	24.9	26.8*	8.7	-3.0	1.9	4.1
CCOC(=O)c1cc2c(N)c(C(=O)c3ccc(Br)cc3)sc2[nH]c1=O	31.8*	10.4	4.5	12.0	14.6	32.0*
CCCc1cc(=O)n(-c2nc3ccccc3s2)[nH]1	25.3	3.1	3.8	1.7	0.8	1.0
O=C(Nc1cccc(S(=O)(=O)N2CCOCC2)c1)c1c2c(nc3ccccc13)CCC2	-4.3	26.7*	10.4	2.4	0.8	-1.4
COC(=O)[C@]12C[C@H](CC(=O)NCC3CCCCC3)C(=O)N(CCC3=CCCCC3)C1=C[C@H](C1CCCC1)O[C@@H]2C	/	/	/	/	2.5	/
NS(=O)(=O)c1ccc(NC(=O)COC(=O)c2ccc([N+](=O)[O-])s2)cc1	43.3*	33.3*	34.6	29.9*	-7.2	12.4
N#Cc1ccc(S(=O)(=O)N2CCc3[nH]c4ccc(F)cc4c3C2)cc1	7.6	12.5	-5.8	4.8	-9.0	38.0*
C=CCn1c(SCc2nc3sc(C(=O)O)c(C)c3c(=O)[nH]2)nnc1-c1ccc(C(C)(C)C)cc1	5.3	26.1*	-2.4	21.3	-2.2	11.5
O=C1N=C(N2C=CC(=C3C=CNC=C3)C=C2)/C(=C/N=NC(=O)c2ccccc2O)S1	16.4	25.6*	24.0	16.1	19.0	6.6
O=S(=O)(c1ccc2[nH]c3c(c2c1)CCCC3)N1CCCCC1	7.5	14.2	-41.4	5.0	2.9	5.3
Cc1ccc(C(=O)NN2C(=O)c3ccc(S(=O)(=O)c4ccc(C(=O)O)cc4)cc3C2=O)cc1	5.1	-0.7	-6.8	3.1	6.5	24.2*
O=C(CNS(=O)(=O)c1ccc(Cl)cc1)NNC(=O)c1cccnc1	3.9	5.7	3.3	4.3	-1.1	5.5
Cc1cc(C)n(-c2ccc(C(=O)OCC(=O)NCc3ccc(F)cc3)cc2)n1	24.7	28.0*	-0.8	2.7	-2.0	5.9
Oc1ccc(/C=N/Nc2ccc3ccccc3c2)c(O)c1	5.4	25.3*	28.0	12.3	17.3	2.3
COc1cccc(C(=O)Nc2cccc(C(=O)NC3=NN(c4c(Cl)cc(Cl)cc4Cl)C(=O)C3)c2)c1	-11.8	29.9*	-9.1	21.9	-23.8	5.4
Cc1ccnc(NC(=S)N2CCC(Nc3cccc(C(F)(F)F)c3)CC2)c1	/	/	/	/	0.2	/
CC(C)(C)c1ccc(CCC(CC(=O)O)CC(=O)O)cc1	-1.0	6.6	1.0	14.3	-8.1	26.6*
O=C(O)CCC(=O)N1CCN(c2nc(-c3ccccc3Cl)c3cc(Br)ccc3n2)CC1	8.3	33.2*	2.9	5.5	-1.4	-0.4
COC(=O)[C@@]12CCCCC=C1N(CCc1ccc(Cl)cc1)C(=O)[C@H]2CC(=O)NCCC(C)C	/	/	/	/	-2.8	/
O=C(CSc1nnc(-c2ccccc2)n1-c1ccccc1)Nc1ccccc1-c1ccccc1	/	/	/	/	-4.1	/
Cc1nn(C(=O)c2ccco2)c(C)c1Sc1ccccc1	51.5*	3.9	24.2	11.1	2.1	2.7
S=C(Nc1ccc(Br)cc1)OC1CCC12CCC(c1ccccc1)CC2 (stereo not drawn)	/	/	/	/	-25.1	/
SMILES	PAFAH2 inh	pPAFAH inh	HTRA1 inhibitor	PAFAH1B3 FP inh	ABHD4 inh	PAFAH1B2 inh
Cc1ccc(S(=O)(=O)Nc2nc(C)c(C(=O)NNS(=O)(=O)c3ccccc3)s2)cc1	12.0	7.5	8.7	9.4	11.3	28.7*
COc1ccc(CNC(=O)CSc2nc3c([nH]2)c(=O)n(C)c(=O)n3C)cc1	/	/	/	/	-4.6	/
CC(=O)N(C)C1=C(O)c2ccccc2C(=O)C1=O	-1.8	2.1	4.4	4.2	4.8	0.4
CCc1ccc(/C=C2\SC(=S)N(CCCC(=O)Nc3ccccc3C(=O)O)C2=O)cc1	30.7*	-4.1	0.3	-2.2	-1.8	55.0*
C=CCN1[C@@H](C)COc2cccc(F)c2S1(=O)=O	/	/	/	/	8.2	/
CC(C)C(OC(=O)c1nsc(Cl)c1Cl)C(=O)NCc1ccccc1 (stereo not drawn)	10.8	26.5*	-3.9	5.9	-2.8	4.6
CN(C/C(O)=C(\C#N)c1ccccc1)C1CCCCC1	7.7	0.7	-1.7	-3.8	6.0	0.8
CCC(=O)Nc1ccc(S(=O)(=O)Nc2c(C)nc3nc[nH]n3c2=O)cc1	-1.7	3.8	3.5	7.2	-4.0	2.4
O=C(CSc1nnc(COc2ccccc2)n1-c1ccc(Cl)cc1)Nc1ccc(OCc2ccccc2)cc1	/	/	/	/	6.6	/
O=C(Cc1ccccc1)NC1CCCCN(Cc2cccc(Cl)c2)C1=O (stereo not drawn)	/	/	/	/	-4.1	/
O=C(/C=C/c1ccccc1[N+](=O)[O-])OCC(=O)c1ccccc1	29.2	25.3*	1.0	1.5	-3.4	4.5
O=S(=O)(c1cc(Cl)cc(Cl)c1)N1CCCC1c1nc2ccccc2s1 (stereo not drawn)	4.9	1.9	5.8	3.1	3.8	-3.5
O=C1/C(=C/c2ccccc2)SC(=S)N1C1CCS(=O)(=O)C1 (stereo not drawn)	-0.3	-2.0	5.2	5.9	-1.7	-9.6
Cc1ccc(CS(=O)(=O)Cc2ccc(C(=O)NCc3ccco3)o2)cc1	2.7	33.9*	-1.2	0.3	-3.5	1.3
FC(F)(F)c1cccc(Cc2noc(CN(Cc3ccccn3)CC3CCCO3)n2)c1 (stereo not drawn)	-6.8	32.5*	2.6	2.3	10.7	3.5
Cc1cccc(C)c1OCC(=O)N/N=C/C=C/c1ccco1	9.9	2.7	14.2	10.2	9.7	1.7
CCn1c(SCC(=O)c2ccc(O)c(O)c2)nnc1-c1ccccc1	21.1	10.8	28.4	17.9	17.9	1.9
CCOc1ncccc1C(=O)OCC(=O)Nc1cc(C(C)(C)C)ccc1OC	6.2	28.4*	-9.0	3.0	7.3	6.0
Cc1ccc(S(=O)(=O)c2cc(Nc3ccccc3)ccc2O)cc1	17.6	18.8	15.9	-1.0	19.3	4.0
Cc1ccc(OCC(=O)NCCC2=CCCCC2)cc1	4.0	2.0	0.7	5.2	-0.4	8.1
CN(C)S(=O)(=O)c1cccc(C(=O)OCC(=O)Nc2sccc2C(N)=O)c1	11.7	0.7	-2.6	15.4	-6.2	2.4
O=C(CSc1nccc(-c2cccs2)n1)Nc1ccc(Cl)cc1	-11.6	-2.1	-18.0	12.2	-20.0	5.0

Screening data as filed in PubChem BioAssay.
